We go through 4 proteins from ChEMBL document CHEMBL1131831, “A rapid method to identify exo-protease inhibitors” (Bioorg Med Chem Lett, 1999).

Substrate in data set [1]: COCCOCCOCCOCCOC(=O)N[C@@H](C)C(=O)N[C@H](C)C(=O)N(C)c1ccc(C#C/C=C/c2ccc([N+](=O)[O-])c(O)c2)cc1
The experiment in a line: Proteolysis constant (Km), when mixed with elastase enzyme for the conversion of water-soluble compound to fluorescent oil-soluble compound. A digest of the protocol:
(§1)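 Porcine pancreatic trypsin (type IX), porcine pancreatic kallikrein, bovine spleen cathepsin B and porcine pancreatic elastase, each enzyme added to 12 µM substrate solution over mineral oil, shaken at 37 °C. Buffers: trypsin 10 mM Tris-HCl pH 7.8; kallikrein 50 mM Tris pH 9.0; cathepsin B 100 mM potassium phosphate pH 6.0; elastase 10 mM Tris-HCl pH 7.5. Released fluorophore in the oil is diluted with n-heptane and quantified at 424 nm against oil absorbance at 272 nm.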

Substrate in data set [2]: CC[C@@H](C)[C@@H](NC(=O)OCc1ccccc1)C(=O)N1CCC[C@H]1C(=O)N[C@H](CCCCC(=N)N)C(=O)N(C)c1ccc(C#C/C=C/c2ccc([N+](=O)[O-])c(O)c2)cc1
The data set can be described thus: Proteolysis constant (Km), when mixed with trypsin enzyme for the conversion of water-soluble compound to fluorescent oil-soluble compound. The note with it: Sus scrofa. A digest of the protocol: as §1

Substrate in data set [3]: CC(C)C[C@H](NC(=O)[C@H](N)Cc1ccc(O)cc1)C(=O)N[C@@H](C(=O)N(C)c1ccc(C#C/C=C/c2ccc([N+](=O)[O-])c(O)c2)cc1)C(C)C
The experiment in a line: Proteolysis constant (Km), when mixed with human leukocyte elastase (HLE) enzyme for the conversion of water-soluble compound to fluorescent oil-soluble compound. A digest of the protocol: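 Human leukocyte elastase (1 unit = 1.2 µg; releases 1 µmol/min p-nitrophenol from N-t-BOC-L-alanine-p-nitrophenyl ester, pH 6.5, 37 °C) in 50 mM NaOAc, 100 mM NaCl, 8 mM NaN3 pH 6.0. Enzyme mixed with 12 µM substrate in buffer under a trace mineral-oil layer, shaken at 37 °C. Released fluorophore extracted into oil, diluted with n-heptane, quantified by absorbance at 424 nm against oil at 272 nm.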

Substrate in data set [4]: CN(C(=O)[C@@H](CCCCC(=N)N)NC(=O)[C@H](Cc1ccccc1)NC(=O)[C@H]1CCCN1C(=O)OCc1ccccc1)c1ccc(C#C/C=C/c2ccc([N+](=O)[O-])c(O)c2)cc1
The experiment in a line: Proteolysis constant (Km), when mixed with kallikrein enzyme for the conversion of water-soluble compound to fluorescent oil-soluble compound. The gist of the method: as §1

B1: Chymotrypsin-like elastase family member 2A (Sus scrofa), P08419 (protein)
chain: MIRALLLSTLVAGALSCGLPANLPQLPRVVGGEDARPNSWPWQVSLQYDSSGQWRHTCGGTLVDQSWVLTAAHCISSSRTYRVVLGRHSLSTNEPGSLAVKVSKLVVHQDWNSNQLSNGNDIALLKLASPVSLTDKIQLGCLPAAGTILPNNYVCYVTGWGRLQTNGASPDILQQGQLLVVDYATCSKPGWWGSTVKTNMICAGGDGIISSCNGDSGGPLNCQGANGQWQVHGIVSFGSSLGCNYYHKPSVFTRVSNYIDWINSVIANN
Regarding B1, the Km (commonly the substrate concentration at which the rate is half of its maximum) in data set [1] worked out at 325 µM.

B2: Trypsin (Sus scrofa), P00761 (protein)
chain: FPTDDDDKIVGGYTCAANSIPYQVSLNSGSHFCGGSLINSQWVVSAAHCYKSRIQVRLGEHNIDVLEGNEQFINAAKIITHPNFNGNTLDNDIMLIKLSSPATLNSRVATVSLPRSCAAAGTECLISGWGNTKSSGSSYPSLLQCLKAPVLSDSSCKSSYPGQITGNMICVGFLEGGKDSCQGDSGGPVVCNGQLQGIVSWGYGCAQKNKPGVYTKVCNYVNWIQQTIAAN
For B2, the Km in data set [2] came out at 97 µM.

B3: Neutrophil elastase (Homo sapiens), P08246 (protein)
chain: MTLGRRLACLFLACVLPALLLGGTALASEIVGGRRARPHAWPFMVSLQLRGGHFCGATLIAPNFVMSAAHCVANVNVRAVRVVLGAHNLSRREPTRQVFAVQRIFENGYDPVNLLNDIVILQLNGSATINANVQVAQLPAQGRRLGNGVQCLAMGWGLLGRNRGIASVLQELNVTVVTSLCRRSNVCTLVRGRQAGVCFGDSGSPLVCNGLIHGIASFVRGGCASGLYPDAFAPVAQFVNWIDSIIQRSEDNPCPHPRDPDPASRTH
As for B3, in data set [3], the Km is 16.1 µM.

B4: Kallikrein 1 (Sus scrofa), O97506 (protein)
chain: MEVIVLFRIISFRQAVYFMCLFAAVSCGCLPQLHKNTFFRGGDVSAMYTPSARHCQMMCTFHPRCLLFSFLPADSTSVTDKRFGCFLKDSVTGMLPRVLRENAISGHSLKQCGHQIRACHRDIYKGIDMRGVNFNVSKVKTVEECQERCTNSIHCLFFTYATQAFNNAEYRNNCLLKHSPGGTPTSIKVLANVESGFSLKPCADSEIGCHMDIFQHLAFSDVDVARVIAPDAFVCRTICTYHPNCLFFTFYTNAWKIESQRNVCFLKTSHSGTPSFPTPQENAISGYSLLTCKQTLPEPCHSKIYSEVDFEGEELNVTFVQGANLCQETCTKTIRCQFFTYSLHPEDCRGEKCKCSLRLSSDGSPTKITHGMRASSGYSLRLCRSGDHSACATKANTRIVGGTDSFLGEWPWQVSLQAKLRAQNHLCGGSIIGHQWVLTAAHCFDGLSLPDIWRIYGGILNISEITKETPFSQVKEIIIHQNYKILESGHDIALLKLETPLNYTDFQKPICLPSRDDTNVVYTNCWVTGWGFTEEKGEIQNILQKVNIPLVSNEECQKSYRDHKISKQMICAGYKEGGKDACKGESGGPLVCKYNGIWHLVGTTSWGEGCARREQPGVYTKVIEYMDWILEKTQDDDGQSWMK
Turning to B4, the Km in data set [4] worked out at 92.2 µM.
